In ChEMBL document CHEMBL4513216, “Probing the Open Global Health Chemical Diversity Library for Multistage-Active Starting Points for Next-Generation Antimalarials” (ACS Infect Dis, 2020):

Assay: Toxicity liver stage against HepG2, at 10uM
Format: cell-based
Set-up: test concentration 10 uM, cell line HepG2-A16-CD81EGFP
Conditions: human, HepG2-A16-CD81EGFP cells; read-out: INHIBITION
How it was run: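 Uninfected HepG2-A16-CD81EGFP cells, 3 × 10^3 per well, 1536-well, plated on prespotted compound at 10 μM final, parasite-free screening media added to match infected plates; puromycin 10 μM positive, DMSO 0.5% negative; run in parallel with 48 h PbLuc assay at 37 °C, 5% CO2; viability by CellTiter-Glo luminescence, normalized to controls.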

| Compound | cytotoxicity at 10 µM [%] |
| --- | --- |
| CC(=O)N1CCN2C(=O)N(Cc3ccc(F)cc3)C[C@H]2C1 | -4.26 |
| O=C(c1ccno1)N1CCN2C(=O)N(Cc3ccc(F)cc3)C[C@H]2C1 | -5.96 |
| COc1ccc(NC(=O)C2OC(c3cccs3)=NN2C(C)=O)cc1OC (stereo unspecified) | -2.19 |
| CN(C)CCCNC(=O)C1CC(=O)N(c2n[nH]c3cccc(F)c23)C1 (stereo unspecified) | -5.92 |
| CCN1CCCC1CNC(=O)Cc1c(-c2ccc(Cl)cc2)n[nH]c1C (stereo unspecified) | -5.4 |
| Cc1cc(CN2CCC(CNS(=O)(=O)c3ccccc3F)CC2)c(C)o1 | 5.48 |
| O=C(c1ccsc1)N1CCC(c2nnc(C3CC3)o2)CC1 | 12.3 |
| O=C(NCCn1ccc(-c2ccccn2)n1)C1CCC1 | 4.23 |
| O=C(N1CCCO1)[C@@]12CCO[C@@H]1CCN(Cc1ccsc1)C2 | 1.73 |
| O=C1CC(c2ccccc2Br)c2sc(N3CCOCC3)nc2N1 (stereo unspecified) | 9.4 |
| COc1cccc(-c2ccnc3nc(N4CCCCC4)[nH]c(=O)c23)c1 | 7.97 |
| Cc1cc(NC(=O)C(C)Oc2ccc3c(c2)OCO3)no1 (stereo unspecified) | -5.08 |
| CC(Nc1ncnc2c1NC(=O)CN2)c1ccccn1 (stereo unspecified) | 7.66 |
| Cc1ccnc(C2CN(Cc3ccc(-c4ccccc4C(=O)O)o3)C2)n1 | 2.51 |
| CCN(CC)C1CCN(C(=O)c2cc(-n3cccn3)ccc2Cl)CC1 | 2.87 |
| OC1(CN2CCC(Cc3ncccn3)CC2)CCCCC1 | 7.69 |
| CC(C)N1CCCC1c1nc(N(C)C)ncc1I (stereo unspecified) | -0.358 |
| CCOc1ccc(CN2CCC(c3[nH]ncc3C)C2)cc1CO (stereo unspecified) | -2.38 |
| Cc1noc(C)c1CC(=O)NCC1(O)CCCN(c2ccccn2)C1 (stereo unspecified) | -2.03 |
| COCCNCc1cc2cc(C)cc(C)c2[nH]c1=O | -2.13 |
| CC(=O)NC[C@]1(O)CCN(C(=O)c2ccc3c(c2)CCC3)C[C@H]1O | 1.75 |
| CC(C)CCN1CCCC12Cc1ccccc1CNC2=O (stereo unspecified) | 7.61 |
| CCc1nnsc1C(=O)NCCc1nnc2n1CCC2 | 3.16 |

| Compound | cytotoxicity at 10 µM [%] |
| --- | --- |
| Cc1cccc(C(=O)N(CCCO)S(=O)(=O)c2cccs2)c1 | 8.01 |
| COCCCNC(=O)CN(C)C(C)c1nc(C)no1 (stereo unspecified) | 8.8 |
| CC(=O)C(Cc1ccccc1)NC(=O)CSc1nccn1C1CC1 (stereo unspecified) | 5.22 |
| CC(C)Oc1ccc(CNC(=O)C2CCC(=O)N2)cn1 (stereo unspecified) | 10.5 |
| CC(NS(N)(=O)=O)c1ccc(OCc2ccc(F)cc2)cc1 (stereo unspecified) | -2.98 |
| O=C(NC1CCN(C2CC2)C1)c1cn(-c2ccc(F)cc2)nn1 (stereo unspecified) | -2.25 |
| CCc1[nH]c(C2(N)CCCC2)nc(=O)c1C | -1.29 |
| O=C(CNC(=O)c1ccc(Cl)cc1)Nc1nccs1 | -7.55 |
| CCCC(=O)NCc1ccc(N2CCCCC2)cc1 | 3.54 |
| CS(=O)(=O)N1CCC(C(=O)N2CCN(Cc3cccc(Cl)c3)CC2)CC1 | 8.99 |
| Cn1nc(CC(C)(C)C)cc1NC(=O)c1ccc2[nH]nnc2c1 | 1.25 |
| COc1c(CNCc2cccc(CN3CCOCC3)c2)c(C)nn1C | 11.1 |
| Cc1cc(C)n(CC2CCCN2CC(=O)Nc2nncs2)n1 (stereo unspecified) | 12.1 |
| CC(C)c1nnc(CNCC2CCCN2c2cccnn2)o1 (stereo unspecified) | 1.05 |
| CCC1CCCCN1Cc1ncc(-c2ccc(OC)cc2)o1 (stereo unspecified) | 8.57 |
| CCc1nc(CN(C)Cc2ncc(-c3cccs3)o2)cs1 | 9.15 |
| Cc1noc(C)c1CNCc1ccccc1N(C)C1CCN(C)CC1 | 4.69 |
| CN(CCN1CCCC1=O)CC(c1cccs1)N1CCOCC1 (stereo unspecified) | 1.52 |
| Cc1[nH]ccc1C(=O)N1CCCN1C(=O)OC(C)(C)C | -6.49 |
| Cc1noc(C(C)SCc2ccccn2)n1 (stereo unspecified) | -6.67 |
| OC1(CN2CCC(Cc3ccccc3)CC2)CCC1 | -8.26 |
| COc1ccccc1C(C)N1CCN(S(=O)(=O)N(C)C)CC1 (stereo unspecified) | -8.8 |
| c1cnn(C2CN(Cc3noc(C4CC4)n3)C2)c1 | 0.138 |

| Compound | cytotoxicity at 10 µM [%] |
| --- | --- |
| c1cnc(N2CCN(Cn3nccc3-c3cccnc3)CC2)nc1 | 8.99 |
| Cc1csc(C2(NCc3ccc(OCC(F)F)cc3)CCCC2)n1 | 2.15 |
| N#Cc1cc(F)c(NCCc2cccnc2)c(F)c1 | -68.5 |
| Cc1nn(C)c(Cl)c1S(=O)(=O)N(C)c1ccc(Cl)cn1 | 7.92 |
| Cn1ccnc1-c1cccc(NC(=O)NCCN2CCOCC2)c1 | -7.85 |
| CCc1nc(C2CCCN2CC(=O)Nc2c(C)nn(C)c2C)no1 (stereo unspecified) | -31.4 |
| Cc1csc(N2CCN(CCc3ccccn3)CC2C)n1 (stereo unspecified) | -8.81 |
| Cc1ccc2c(c1)[C@@H](CC(=O)N1CCOCC1)CCO2 | 8.24 |
| Nc1ncc(-c2cccc(NC(=O)[C@@H]3CCCCN3)c2)cn1 | 1.86 |
| COc1cncc(-n2ccnc2-c2ccc(C(=O)O)s2)c1 | 0.571 |
| COc1cc(C(=O)N(C)C(C)Cc2cc(C)ccn2)ccn1 (stereo unspecified) | -9.57 |
| Cc1nc[nH]c1CN1CCN(C(=O)C2CC2)[C@H]2CS(=O)(=O)C[C@H]21 | 0.855 |
| Cn1c(CN2CC[C@](C)(O)C(C)(C)C2)cc2ccccc21 | -3.6 |
| CCn1ccnc1CN(C)Cc1nc(Cc2ccccc2Cl)no1 | -1.99 |
| Cn1ncnc1-c1ccnc(NCc2ccncc2)n1 | -3.89 |
| COc1ccc(C(=O)C2CCCN(Cc3cnn(C)c3C)C2)c(OC)c1 (stereo unspecified) | -8.85 |
| OCC1(Cc2ccc(Cl)cc2)CCN(Cc2ccccc2O)CC1 | -137 |
| CC(C)C1=NOC(c2nc(-c3cccc(Cl)c3)no2)C1 (stereo unspecified) | -7.42 |
| O=C(c1ccc(C2CCCO2)s1)N1CCCOCC1 (stereo unspecified) | -0.256 |
| Cc1ncc2c(c1CNC(=O)C1(C)CC1)CCNC2 | -50.3 |
| O=C1CCCN1c1cccc(N2CCC(NCCc3cscn3)CC2)c1 | -26 |
| Cc1ccc(C(=O)N2C[C@H](NS(C)(=O)=O)[C@@H](C(C)C)C2)cc1F | -2.36 |
| CC(C)N1CC2(CCCN(c3ncc(Cl)cc3F)C2)CCC1=O (stereo unspecified) | 12.2 |

| Compound | cytotoxicity at 10 µM [%] |
| --- | --- |
| Cc1nnsc1C(=O)N1CCN(CC2CC2)[C@@H]2CS(=O)(=O)C[C@@H]21 | 0.445 |
| O=C(COCc1ccccc1)N1CCCn2cncc2C1 | 0.375 |
| CS(=O)(=O)CCc1ncnn1-c1ccc(F)c(Cl)c1 | -4.56 |
| COc1cccc2c1OCCCN(c1nc(C)nc3c1CCNCC3)C2 | -10.6 |
| CCc1nnc(CN2CCc3[nH]c(-c4ccc(OC)cc4)nc3C2)o1 | -132 |
| CC(C)C1CN(C(=O)c2cc(C3CC3)n[nH]2)CCC(=O)N1CC1CC1 (stereo unspecified) | -9.55 |
| CNc1nc2c(c(C(=O)N3CCCC3)n1)CN(Cc1cc(C)no1)CC2 | -103 |
| N#Cc1cccc(N2CCC3(CC2)Nc2ccccc2NC3=O)n1 | 5.57 |
| O=C(NCCc1[nH]nc2c1CCCC2)C1CCCN(Cc2ccco2)C1 (stereo unspecified) | 2.72 |
| CCN1CCC(CNc2nccc(C)n2)(N(C)C)CC1 | -0.51 |
| CCN(Cc1ccc(C(C)=O)cc1)CC1CCOCC1 | -2.69 |
| Cc1nc(CN(C)Cc2nc(-c3ccccc3)no2)co1 | -1.86 |
| CCN(Cc1ccncc1)c1cc(C2CCNCC2)nc(C)n1 | 4.34 |
| CN(Cc1cc2n(n1)CCNC2)Cc1cc(-c2ccccn2)no1 | 1.91 |
| O=C(c1cc(Cn2cnc3ccccc32)on1)N1CCOCC1 | -2.46 |
| c1cnc(N2CCN(CCn3ccnc3-c3c[nH]cn3)CC2)nc1 | 2.14 |
| Cc1ccc(-c2noc(CCC3CCN(C)CC3)n2)nn1 | -5.79 |
| COc1cccc2c1OCC(CNC(=O)CNC(N)=O)C2 (stereo unspecified) | -2.93 |
| O=C(c1ccccn1)N1CCCC(c2nccn2CC2CCC2)C1 (stereo unspecified) | -22.4 |
| O=C(c1cccc(S(=O)(=O)NCCCc2ccco2)c1)N1CCOCC1 | -23.6 |
| CN(C)C(=O)c1ccc2c(c1)N(C)C(CC(=O)NCCC(C)(C)C)CO2 (stereo unspecified) | -0.8 |
| Cc1nc(C)n(C2CCCN(C(=O)c3ccnc(N(C)C)c3)C2)n1 (stereo unspecified) | -8.36 |
| Cc1nc(N2CCCN(C(=O)c3ccsc3)CC2)c2cnn(C)c2n1 | -10.8 |

| Compound | cytotoxicity at 10 µM [%] |
| --- | --- |
| O=c1[nH]c(CCN2CCCC2Cn2cccn2)nc2ccccc12 (stereo unspecified) | -8.05 |
| O=C(NCCCN1CCCCC1)c1n[nH]c(=O)c2ccccc12 | -30.9 |
| Cc1csc(N2CCCN(C(=O)Cc3cccs3)CC2)n1 | -6.87 |
| Cc1nc(C)n(C2CCCN(C(=O)c3csc(C)n3)C2)n1 (stereo unspecified) | -18.7 |
| COc1cc(C(=O)NS(=O)(=O)c2cccc(C#N)c2)ccc1C | -9.29 |
| O=C(c1cc(C2CC2)[nH]n1)N1CCCC(n2cncn2)C1 (stereo unspecified) | -6 |
| CCn1ccnc1CN1CCN(CC(O)c2ccccc2)CC1 (stereo unspecified) | -7.41 |
| O=C(CCCc1nc2ccccc2[nH]1)N1CCCC(n2cccn2)C1 (stereo unspecified) | -0.704 |
| Cc1cnn(CCNCc2csc(-c3ccc(F)cc3)n2)c1 | -8.54 |
| CC(C)(C)NC(=O)C1CSCN1S(=O)(=O)c1ccc(F)cc1 (stereo unspecified) | 0.65 |
| CC(C)Sc1ncccc1C(=O)NCc1ccc(CS(C)(=O)=O)cc1 | 3.78 |
| Cc1cc(C)n(C2CCCN(C(=O)c3cc(C4CC4)on3)C2)n1 (stereo unspecified) | -1.11 |
| CC(C)c1nc2n(n1)CC(NCc1ncc(-c3ccccc3)o1)CC2 (stereo unspecified) | -0.361 |
| CC(=O)Nc1ccc(Oc2cc(C)nc(C3CCCNC3)c2)cc1 (stereo unspecified) | 2.58 |
| Cc1ccc(N2CC[C@H]3C[C@H](C(=O)NCc4ccco4)O[C@H]3C2)nn1 | -3.03 |
| Cc1cncc(C(=O)N2CCO[C@H]3[C@H](OCCN(C)C)CC[C@@H]32)c1 | 8.07 |
| CCS(=O)(=O)N1CCCn2cnc(COc3cccnc3)c2C1 | -0.00278 |
| O=C(c1cnccn1)N1C[C@@H](OCc2cccnc2)[C@H]2OCCC[C@H]21 | -2.78 |
| NCC1CCC(C(NC(=O)c2cccc(F)c2)c2ccccn2)CC1 (stereo unspecified) | -6.83 |
